B1: tRNA (parent)
chain: GUUCCGUUGGCGUAAUGGUAACGCGUCUCCCUCCUAAGGAGAAGACUGCGGGUUCGAGUCCCGUACGGAACG

Variants of: B1
Test: yeast fitness, log relative to wild type (ln ratio); higher = fitter; tRNA-Arg(CCU), competitive growth, 37 C, 1 M NaCl
Method in brief: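 A combinatorial tRNA-Arg(CCU) variant library was carried on a HIS3 centromeric plasmid in BY4742 lacking the chromosomal gene, from two independent transformations. Pools grew 4 generations in SC-HIS at 30 °C, then ~6.5 generations (~26.5 h) in SC-HIS 1M NaCl at 37 °C, with three outputs per input. Variants were counted by 125 bp paired-end Illumina sequencing. Fitness is ln of each genotype's generations (OD-scaled log2 output/input frequency, inverse-variance weighted across replicates) over the wild-type's.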

| Variant | yeast fitness (ln) |
| --- | --- |
| U2C A43C C46U C66U A70G C71U | -0.152 |
| U2C C27U C46U A69G | -0.319 |
| U2C C27U A43C C46U C66U A69G A70U | -0.259 |
| U2C C27U A43C C46U C66U A69G A70G | -0.303 |
| U2C A43C C46U C66A A69G A70U C71U | -0.374 |
| U2C G6A A43C C46U C66U A69G A70G C71U | -0.0188 |
| U2C A43C A69G | -0.0815 |
| U2C C27U A43C A70U C71U | -0.172 |
| U2C C27U C46U C66A A70G | -0.137 |
| U2C C27U C46U C66A A70U | -0.0366 |
| U2C C27U A43C C46U A70G C71U | -0.00986 |
| U2C C27U C46U A70U C71U | -0.09 |
| U2C | 0.0175 |
| U2C C66U A69G A70U C71U | -0.404 |
| U2C G6A A43C A69G A70G | -0.0768 |
| U2C G6A A43C A69G A70U | -0.0661 |
| U2C G6A A43C C46U A69G A70G | -0.241 |
| U2C G6A A43C C46U A69G A70U | -0.0634 |
| U2C A43C A69G C71U | -0.138 |
| U2C G6A A43C C66U A70G C71U | -0.0302 |
| U2C C27U A43C C46U C66U A70G | -0.0949 |

| Variant | yeast fitness (ln) |
| --- | --- |
| U2C C27U A43C C46U C66U A70U | -0.115 |
| U2C C27U A43C C46U C66A A70G C71U | -0.105 |
| U2C C27U A43C C46U C66U C71U | -0.174 |
| U2C A43C C46U C66U A69G A70G C71U | -0.315 |
| U2C C46U C66U | -0.171 |
| U2C C46U C66A | -0.0347 |
| U2C C27U C66A A70U C71U | -0.222 |
| U2C G6A A43C | -0.0449 |
| U2C C27U C46U C66A A70U C71U | -0.134 |
| U2C C46U C66U A69G A70U C71U | -0.359 |
| U2C C66A C71U | -0.0382 |
| U2C G6A A43C C66A A70U | -0.0851 |
| U2C A69G A70U C71U | -0.199 |
| U2C C27U C66U A70U C71U | -0.324 |
| U2C G6A A43C A70U C71U | -0.126 |
| U2C A70U C71U | -0.0765 |
| U2C C27U A43C C46U C66U A70G C71U | -0.406 |
| U2C G6A A43C C66U A69G A70G C71U | -0.072 |
| U2C G6A A43C C66U A70U C71U | -0.305 |
| U2C A69G A70G C71U | -0.0131 |
| U2C C46U C66U A70G C71U | -0.00524 |

| Variant | yeast fitness (ln) |
| --- | --- |
| U2C A70G C71U | -0.013 |
| U2C C27U C46U C66U A69G A70G C71U | -0.281 |
| U2C C27U A43C C66U A69G A70U C71U | -0.476 |
| U2C C27U A43C C46U A69G A70U | -0.169 |
| U2C C27U A43C C46U A69G A70G | -0.0239 |
| G1A U2G G6U C66A A69G A70G C71U | -0.325 |
| U2C C46U C66U C71U | -0.0488 |
| U2C C27U A69G A70U C71U | -0.278 |
| U2C C66U A69G A70G C71U | -0.101 |
| U2C C46U C66A A70U C71U | -0.0668 |
| U2C A43C C46U A70U | -0.0182 |
| U2C A43C C46U A70G | -0.00469 |
| U2C A43C C66A C71U | -0.169 |
| U2C G6A A43C C66U C71U | -0.115 |
| U2C A43C A70G C71U | -0.0158 |
| U2C A43C C46U A69G A70U C71U | -0.307 |
| U2C G6A A43C C46U A69G A70G C71U | -0.101 |
| U2C C66A A70U | -0.0514 |
| U2C C66A A70G | -0.11 |
| U2C A43C C66U A70G | -0.0636 |
| U2C A43C C66U A70U | -0.0776 |

| Variant | yeast fitness (ln) |
| --- | --- |
| U2C C66U A69G A70U | -0.0622 |
| U2C C66U A69G A70G | -0.0264 |
| U2C C27U C46U C66U C71U | -0.132 |
| U2C A43C C66U | -0.0874 |
| U2C A43C C66A | -0.0546 |
| U2C A43C C66A A70G | -0.0552 |
| U2C A43C C66A A70U | -0.0829 |
| U2C C46U A69G | -0.0478 |
| U2C G6A A43C C46U A70G | -0.0922 |
| U2C G6A A43C C46U A70U | -0.0234 |
| U2C C27U C46U C66A A70G C71U | -0.181 |
| U2C C27U A43C A70G C71U | -0.0236 |
| U2C C27U A43C C46U C66A C71U | -0.132 |
| U2C C27U A43C C66U A69G C71U | -0.388 |
| U2C G6A A43C C46U A69G C71U | -0.0945 |
| U2C A43C C66U C71U | -0.24 |
| U2C C27U C66U A70G C71U | -0.172 |
| U2C C27U C46U C66U A69G A70U C71U | -0.411 |
| U2C C27U C46U C66U A70U C71U | -0.199 |
| U2C G6A A43C C46U C66A A69G A70G C71U | -0.112 |

Reference: the RNAGym collection of RNA variant scans (doi:10.1038/s41586-018-0170-7)
